Here are results for eleven compounds from ChEMBL document CHEMBL4385612, “Novel 15-Lipoxygenase-1 Inhibitor Protects Macrophages from Lipopolysaccharide-Induced Cytotoxicity” (J Med Chem, 2019).

Active and inactive are the calls of the source. The rule behind the calls is not given here.

Data set [1] deals with RAW264.7. Briefly: Inhibition of LPS/IFNgamma-stimulated lipid peroxidation in mouse RAW264.7 cells at 5 uM after 24 hrs by BODIPY 581/591 C11-staining based FACS assay. The format is functional, cell-based. In short, it runs like this:
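RAW 264.7 cells, 10 × 10^6 per well, incubated overnight. Then LPS/IFNγ (10 ng/mL each) for 24 h with or without inhibitor at 5 μM. Unstimulated cells served as control. Stained with BODIPY 581/591 C11 for 30 min at 37 °C. Red-to-green fluorescence shift measured by flow cytometry, 488 nm excitation. n = 3, mean ± SEM.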
(In general: Flow cytometry measures light scatter and fluorescence of single cells or particles in a stream.)

Data set [2] has as its system RAW264.7. The data set is described as follows: Protection against LPS-induced cell death in mouse RAW264.7 cells assessed as increase in cell viability at 5 uM measured after 48 hrs by MTS assay relative to control. The format is functional. In short, it runs like this:
(§1)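 RAW 264.7 cells seeded at 5000 per well. Given 100 μg/mL LPS together with compound (0.2, 1, 5 μM) for 48 h. Viability measured by MTS: reagent for 2 h at 37 °C, absorbance at 490 nm. Compared with LPS-only control. n = 3–13, mean ± SEM.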
In general terms: Tetrazolium dyes change colour on reduction, which living cells bring about.

The target in data set [3] is T1, Polyunsaturated fatty acid lipoxygenase ALOX15 (Homo sapiens, UniProt P16050).
T1 sequence (P16050 whole entry): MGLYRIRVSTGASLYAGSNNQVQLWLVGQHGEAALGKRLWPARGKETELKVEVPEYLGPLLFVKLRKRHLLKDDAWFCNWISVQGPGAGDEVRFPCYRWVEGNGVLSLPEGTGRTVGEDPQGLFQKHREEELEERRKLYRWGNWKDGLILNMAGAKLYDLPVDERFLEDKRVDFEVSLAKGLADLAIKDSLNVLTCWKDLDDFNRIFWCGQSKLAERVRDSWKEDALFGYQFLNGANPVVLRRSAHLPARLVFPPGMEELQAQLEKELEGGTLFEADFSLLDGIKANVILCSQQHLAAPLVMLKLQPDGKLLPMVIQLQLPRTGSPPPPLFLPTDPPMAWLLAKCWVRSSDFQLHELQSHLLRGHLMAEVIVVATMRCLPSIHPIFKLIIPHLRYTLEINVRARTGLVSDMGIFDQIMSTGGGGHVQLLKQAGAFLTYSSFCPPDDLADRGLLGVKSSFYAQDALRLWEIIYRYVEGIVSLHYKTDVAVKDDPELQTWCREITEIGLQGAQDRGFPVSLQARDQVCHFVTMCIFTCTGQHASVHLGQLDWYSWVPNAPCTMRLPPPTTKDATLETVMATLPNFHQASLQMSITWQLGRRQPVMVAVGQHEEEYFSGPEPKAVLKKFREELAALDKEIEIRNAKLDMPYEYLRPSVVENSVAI
Briefly: Inhibition of human recombinant N-terminal His6-tagged 15-LOX1 expressed in Escherichia coli BL21(DE3) using linoleic acid as substrate preincubated for 10 mins followed by substrate addition by UV absorption analysis.

Data set [4] in a line: Stability in pH 7.4 2-betamercaptoethanol at 25 to 50 uM by UV-spectra analysis. The format is physicochemical. The following applies: buffer, pH 7.4, 50 µM. The method in brief: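 UV spectrum of compound recorded during incubation with 2-mercaptoethanol at pH 7.4, to follow thiol conjugate addition to the α,β-unsaturated amide.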
In data set [5] the target is T2, Polyunsaturated fatty acid lipoxygenase ALOX15 (Mus musculus) (UniProt P39654).
T2 sequence (whole entry): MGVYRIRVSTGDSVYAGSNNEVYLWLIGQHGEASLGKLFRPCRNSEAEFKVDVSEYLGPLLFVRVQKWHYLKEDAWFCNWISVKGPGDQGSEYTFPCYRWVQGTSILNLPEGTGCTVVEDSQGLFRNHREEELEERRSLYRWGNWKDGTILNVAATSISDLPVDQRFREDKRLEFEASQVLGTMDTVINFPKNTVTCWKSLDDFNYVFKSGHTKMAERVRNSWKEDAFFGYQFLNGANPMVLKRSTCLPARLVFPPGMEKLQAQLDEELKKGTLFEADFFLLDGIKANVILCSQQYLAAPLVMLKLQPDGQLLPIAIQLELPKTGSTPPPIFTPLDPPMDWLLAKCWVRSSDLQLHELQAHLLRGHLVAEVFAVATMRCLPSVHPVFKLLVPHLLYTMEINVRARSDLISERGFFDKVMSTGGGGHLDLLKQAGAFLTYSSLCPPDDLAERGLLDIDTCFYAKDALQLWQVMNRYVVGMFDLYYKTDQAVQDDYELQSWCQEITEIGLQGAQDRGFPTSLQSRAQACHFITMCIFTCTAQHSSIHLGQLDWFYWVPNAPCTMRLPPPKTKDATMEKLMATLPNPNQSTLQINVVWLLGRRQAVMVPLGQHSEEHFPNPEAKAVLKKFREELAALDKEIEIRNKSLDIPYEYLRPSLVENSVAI
The data set is described as follows: Inhibition of 15-LOX1 in LPS/IFNgamma-stimulated mouse RAW264.7 cells assessed as reduction in nitric oxide production preincubated for 20 hrs followed by LPS/IFNgamma stimulation and measured after 4 hrs by colorimetric method. The format is cell-based. In short, it runs like this: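 RAW 264.7 cells stimulated with LPS and IFNγ (10 ng/mL each). Figure legend: compound added at 0.2, 1 and 5 μM for 20 h, then LPS/IFNγ for a further 4 h. Methods describe 2 × 10^6 cells per well and a 24 h incubation at 5 μM. Total nitrate/nitrite measured with a colorimetric kit. Stimulated control set to 100%. n = 3, mean ± SEM.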

The test system of data set [6] is RAW264.7. Briefly: Protection against LPS-induced cell death in mouse RAW264.7 cells assessed as increase in cell viability measured after 48 hrs by MTS assay. The class given is functional, cell-based. In short, it runs like this: as §1
In data set [7] the target is T2, Polyunsaturated fatty acid lipoxygenase ALOX15 (Mus musculus). Briefly: Inhibition of N144 probe binding to 15-LOX in mouse RAW264.7 cells measured after 2 mins by HRP-coupled Western blot analysis. The class given is cell-based. In short, it runs like this: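 Lysates of inhibitor-treated and untreated RAW 264.7 cells exposed to covalent alkene probe N144 for 2 min. Probe then biotinylated by oxidative Heck reaction with a biotinylated phenylboronic acid and detected on blots with streptavidin–HRP. Blots also probed for 15-LOX-1 and β-actin. Band intensities normalised to β-actin. n = 3 independent experiments, mean ± SEM.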
Background: A western blot detects proteins with antibodies after separation by electrophoresis.

For data set [8] the target is unchanged. The data set is described as follows: Inhibition of 15LOX1 in LPS/IFNgamma-stimulated mouse RAW264.7 cells assessed as down regulation of iNOS gene expression at 5 uM preincubated for 20 hrs followed by LPS/IFNgamma stimulation and measured after 4 hrs by RT-PCR analysis relative to control. The format is cell-based. In short, it runs like this:
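RAW 264.7 cells pretreated with compound (0.2, 1, 5 μM) for 20 h, then stimulated with LPS/IFNγ (10 ng/mL each) for 4 h in its presence. Total RNA isolated and integrity checked by 28S/18S ratio. RNA reverse-transcribed, and 10 ng cDNA used per real-time PCR. iNOS expression calculated by 2^–ΔΔCt and normalised to the stimulated positive control. n = 3–4, mean ± SEM.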

Data set [9] has the same target. The data set is described as follows: Inhibition of 15LOX1 in mouse RAW blue cells assessed as suppression of LPS/IFNgamma-stimulated NFkappaB activation by measuring reduction in SEAP release at 0.2 to 5 uM preincubated for 20 hrs followed by LPS/IFNgamma-stimulation and measured after 4 hrs by quanti blue reagent-based reporter gene assay. The format is cell-based. In short, it runs like this: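 RAW-Blue cells (RAW 264.7 carrying an NF-κB–SEAP reporter, kept with 200 μg/mL Zeocin) seeded at 10 × 10^4 per well the day before. Pretreated with compound (0.2, 1, 5 μM) for 20 h, then LPS and IFNγ (10 ng/mL each) added for 4 h. Secreted SEAP read with QuantiBlue after 2 h at 37 °C, absorbance 635–655 nm. n = 8–16, mean ± SEM.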

A word on the inhibition: it is the drop in the measured response relative to a control, in per cent. Turning to `CC(c1cc2ccccc2s1)N(O)C(N)=O` (centres undefined), in the data set with RAW264.7 [1], the inhibition entry was “Active”. For the same compound, the result in the data set on RAW264.7 [2] was Active.
For orientation: IC50 means the concentration needed to halve the response being measured. Take `CCCNC(=O)c1c(C(=O)OCC)[nH]c2cc(Cl)ccc12`: in data set [3], the IC50 was over 20 µM.
On the same count and under the same terms, in the case of `CCOC(=O)c1[nH]c2cc(Cl)ccc2c1/C=C/C(=O)NCCc1ccccc1` it was over 20 µM; in that of `CCCNC(=O)c1[nH]c2cc(Cl)ccc2c1C(=O)C[C@@H](C)CCCC(C)C`, over 20 µM; in that of `O=C(NC1CC1)c1cc2ccc(Cl)cc2[nH]1`, over 20 µM.
As for `c1ccc2c(c1)SCc1c-2[nH]c2ccccc12`, the inhibition entry in the data set with RAW264.7 [1] is “Active”.
As for `CCCNC(=O)c1[nH]c2cc(Cl)ccc2c1CN(C)C`, in data set [3], the concentration for half-maximal inhibition (IC50) is over 20 µM.
On the same count and under the same terms, in the case of `CCCNC(=O)c1[nH]c2cc(Cl)ccc2c1C(=O)C[C@H](C)CCCC(C)C` it was over 20 µM.
Consider `CCOC(=O)c1[nH]c2cc(Cl)ccc2c1/C=C/C(=O)NCc1ccccc1OC`, for which the Stability entry in [4] was “Stable”. Further, the inhibition result (in the data set on RAW264.7 [1]; in data set [7]; in [9]) was “Active” throughout. Moreover, the inhibition entry in [5] was “Dose-dependent effect”; in [8], 50%. The Activity is 20% in the data set on RAW264.7 [2] and “Dose-dependent effect” with RAW264.7 [6].
Turning to `CCOC(=O)c1[nH]c2cc(Cl)ccc2c1C(=O)C[C@@H](C)CCCC(C)C`, the result with RAW264.7 [2] was Active.
Regarding `CCCNC(=O)c1[nH]c2cc(Cl)ccc2c1/C=C/C(=O)NCc1ccccc1OC`, the IC50 in data set [3] is over 20 µM.
